Laboratory results from ChEMBL document CHEMBL3091338, “Secoemestrin D, a cytotoxic epitetrathiodioxopiperizine, and emericellenes A-E, five sesterterpenoids from Emericella sp. AST0036, a fungal endophyte of Astragalus lentiginosus1” (J Nat Prod, 2013).
pIC50: −log10 of the molar value. The source made the active and inactive calls. The rule behind the calls is not given here.

Legend:
[1] = test system: NCI-H460; assay: Cytotoxicity against human NCI-H460 cells up to 5 uM after 72 hrs by Alamar Blue assay; format: functional, cell-based
Procedure, shortened: (§1)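 In vitro cytotoxicity was read by the colorimetric resazurin (AlamarBlue) assay of cell viability. The panel covered human non-small cell lung NCI-H460, CNS glioma SF-268, breast MCF-7, metastatic breast adenocarcinoma MDA-MB-231, metastatic prostate adenocarcinoma PC-3M and neuroblastoma CHP-100 cancer lines, plus normal human lung fibroblast WI-38 cells.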

[2] = test system: MDA-MB-231; assay: Cytotoxicity against human MDA-MB-231 cells up to 5 uM after 72 hrs by Alamar Blue assay; format: functional, cell-based; procedure, shortened: as §1
[3] = test system: MCF7; assay: Cytotoxicity against human MCF7 cells up to 5 uM after 72 hrs by Alamar Blue assay; format: functional, cell-based; procedure, shortened: as §1
[4] = test system: CHP100; assay: Cytotoxicity against human CHP100 cells up to 5 uM after 72 hrs by Alamar Blue assay; format: functional, cell-based; procedure, shortened: as §1
[5] = Cytotoxicity against human WI38 cells up to 5 uM after 72 hrs by Alamar Blue assay; format: cell-based; conditions: wi-38, 72 h; procedure, shortened: as §1
[6] = test system: PC-3M; assay: Cytotoxicity against human PC3M cells up to 5 uM after 72 hrs by Alamar Blue assay; format: functional, cell-based; procedure, shortened: as §1
[7] = test system: SF-268; assay: Cytotoxicity against human SF268 cells up to 5 uM after 72 hrs by Alamar Blue assay; format: functional, cell-based; procedure, shortened: as §1
[8] = test system: MCF7; assay: Cytotoxicity against human MCF7 cells after 72 hrs by Alamar Blue assay; format: functional, cell-based
Procedure, shortened: (§2)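 Resazurin-based colorimetric cell viability read-out on human cancer cells (MCF-7 breast; PC-3M metastatic prostate adenocarcinoma), run in vitro in a panel that also included normal human lung fibroblast WI-38 cells.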

[9] = Cytotoxicity against human WI38 cells after 72 hrs by Alamar Blue assay; format: cell-based; conditions: WI-38, 72 h; procedure, shortened: as §1
[10] = Cytotoxicity against human PC3M cells after 72 hrs by Alamar Blue assay; format: functional, cell-based, PC-3M; procedure, shortened: as §2
[11] = Cytotoxicity against human CHP100 cells after 72 hrs by Alamar Blue assay; format: functional, cell-based; conditions: CHP100, 72 h; procedure, shortened: as §1
[12] = test system: SF-268; assay: Cytotoxicity against human SF268 cells after 72 hrs by Alamar Blue assay; format: functional, cell-based; procedure, shortened: as §1
[13] = test system: NCI-H460; assay: Cytotoxicity against human NCI-H460 cells after 72 hrs by Alamar Blue assay; format: functional, cell-based; procedure, shortened: as §1
[14] = test system: MDA-MB-231; assay: Cytotoxicity against human MDA-MB-231 cells after 72 hrs by Alamar Blue assay; format: functional, cell-based; procedure, shortened: as §1

Compound: C=C(C)[C@H]1COc2c(C)cc3oc4ccc(CC=C(C)C)c(O)c4c(=O)c3c2[C@H]1O (relative stereo)
- Activity [1]: inactive
- Activity [2]: inactive
- Activity [3]: inactive
- Activity [4]: inactive
- Activity [5]: Non-toxic
- Activity [6]: inactive
- Activity [7]: inactive

Compound: CC(C)=CCC[C@@]1(C(=O)O)[C@H]2C/C=C(\C)CC/C=C(\C)CC[C@H]1[C@@]1(CC2)CO1
- Activity [1]: inactive
- Activity [2]: inactive
- Activity [3]: inactive
- Activity [4]: inactive
- Activity [5]: Non-toxic
- Activity [6]: inactive
- Activity [7]: inactive

Compound: CC(C)=CCc1ccc2c(c1O)C(=O)c1c(O)cc(C)c3c1C(O2)C(C(C)(C)O)CO3 (stereo unspecified)
- Activity [1]: inactive
- Activity [2]: inactive
- Activity [3]: inactive
- Activity [4]: inactive
- Activity [5]: Non-toxic
- Activity [6]: inactive
- Activity [7]: inactive

Compound: COc1ccc(C(=O)O[C@H]2C=COC=C3C[C@]45SSSS[C@](Cc6ccc(O)cc6)(C(=O)N4[C@@H]32)N(C)C5=O)cc1O
- pIC50 ([8]; Homo sapiens, MCF7, 72 h): 6.85
- pIC50 [9]: 6.62
- pIC50 ([10]; Homo sapiens, PC-3M, 72 h): 6.77
- pIC50 [11]: 7.00
- pIC50 ([12]; Homo sapiens, SF-268, 72 h): 7.22
- pIC50 ([13]; Homo sapiens, NCI-H460, 72 h): 6.82
- pIC50 ([14]; Homo sapiens, MDA-MB-231, 72 h): 7.22

Compound: CC(C)=CCC[C@@]1(C(=O)O)[C@H]2C/C=C(\C)CC/C=C(\C)CC[C@H]1[C@H](C=O)CC2
- Activity [1]: inactive
- Activity [2]: inactive
- Activity [3]: inactive
- Activity [4]: inactive
- Activity [5]: Non-toxic
- Activity [6]: inactive
- Activity [7]: inactive

Compound: CC(C)=CCC[C@@]1(C=O)[C@H]2C/C=C(\C)CC/C=C(\C)CC[C@H]1[C@@]1(CC2)CO1
- Activity [1]: inactive
- Activity [2]: inactive
- Activity [3]: inactive
- Activity [4]: inactive
- Activity [5]: Non-toxic
- Activity [6]: inactive
- Activity [7]: inactive

Compound: CC(C)=CCC[C@@]1(C(=O)O)[C@H]2C/C=C(\C)CC/C=C(\C)CC[C@H]1[C@@H](C=O)CC2
- Activity [1]: inactive
- Activity [2]: inactive
- Activity [3]: inactive
- Activity [4]: inactive
- Activity [5]: Non-toxic
- Activity [6]: inactive
- Activity [7]: inactive

Compound: COc1cccc2c1C(=O)c1c(O)c3c(c(O)c1C2=O)C[C@@](O)(C(=O)CO)C[C@@H]3O[C@H]1C[C@H](N)[C@H](O)[C@H](C)O1 [DOXORUBICIN]
- pIC50 ([10]; Homo sapiens, PC-3M, 72 h): 6.57
- pIC50 [11]: 6.10
- pIC50 ([12]; Homo sapiens, SF-268, 72 h): 6.51
- pIC50 ([13]; Homo sapiens, NCI-H460, 72 h): 7.30
- pIC50 ([14]; Homo sapiens, MDA-MB-231, 72 h): 6.17

Compound: COc1cc2c(c3oc4cccc(O)c4c(=O)c13)[C@@H]1C=CO[C@@H]1O2 [STERIGMATOCYSTIN]
- pIC50 ([8]; mcf7): 5.44
- pIC50 ([10]; pc-3m): 5.49
- pIC50 ([12]; sf-268): 5.53
- pIC50 ([13]; nci-h460): 5.47
- pIC50 ([14]; mda-mb-231): 5.56

Compound: CC(C)=CCC[C@@]1(C(=O)O)[C@@H]2CC=C(CO)[C@@H]1CC/C(C)=C/CC/C(C)=C/C2
- Activity [1]: inactive
- Activity [2]: inactive
- Activity [3]: inactive
- Activity [4]: inactive
- Activity [5]: Non-toxic
- Activity [6]: inactive
- Activity [7]: inactive
